One experiment concerns the target recombinant human HDAC 1 (Homo sapiens, UniProt Q13547). In words: HDAC enzyme inhibition assay, HDAC1. As to conditions: read-out: In vitro IC50, HD1, NI = no inhibition up to 10 mM tested. Format: biochemical. In short, it runs like this: (§1)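 Recombinant human enzyme incubated at 37°C for 30 min in HDAC assay buffer with 5 μg BSA and fluorogenic substrate 3 (10 μM). Double-strength developer was then added for 20 min at room temperature, and fluorescence was read at ex 360/em 460 nm. The six-point concentration series was run in duplicate. Activity was taken as (F−Fb)/(Ft−Fb), with no-inhibitor as 100% and no-enzyme as 0%, and IC50 came from a sigmoidal nonlinear fit.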

For a further experiment, the target named is recombinant human HDAC 2 (Homo sapiens, UniProt Q92769). Briefly: HDAC enzyme inhibition assay, HDAC2. The experiment is classed as biochemical. As to conditions: read-out: In vitro IC50, HD2. An outline of the steps: as §1
Chain of recombinant human HDAC 2 (Q92769 whole entry): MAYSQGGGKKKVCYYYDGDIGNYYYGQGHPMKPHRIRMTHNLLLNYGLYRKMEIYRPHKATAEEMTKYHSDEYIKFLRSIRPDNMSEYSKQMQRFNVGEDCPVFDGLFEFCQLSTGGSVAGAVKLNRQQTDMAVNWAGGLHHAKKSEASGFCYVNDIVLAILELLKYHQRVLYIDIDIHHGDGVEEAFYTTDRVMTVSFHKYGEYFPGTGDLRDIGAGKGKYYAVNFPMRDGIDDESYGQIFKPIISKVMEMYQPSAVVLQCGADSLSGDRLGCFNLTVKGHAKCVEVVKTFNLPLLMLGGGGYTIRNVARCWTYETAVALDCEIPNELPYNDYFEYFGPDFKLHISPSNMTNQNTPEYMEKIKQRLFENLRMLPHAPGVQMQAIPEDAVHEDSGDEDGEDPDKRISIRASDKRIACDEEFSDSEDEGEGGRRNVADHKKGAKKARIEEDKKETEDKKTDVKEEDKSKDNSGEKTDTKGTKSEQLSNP
In the next experiment the target is recombinant human HDAC 3 (Homo sapiens, UniProt O15379). Briefly: HDAC enzyme inhibition assay, HDAC3. The experiment is classed as biochemical. Particulars: read-out: In vitro IC50, HD3. In short, it runs like this: as §1
Chain of recombinant human HDAC 3 (O15379 whole entry): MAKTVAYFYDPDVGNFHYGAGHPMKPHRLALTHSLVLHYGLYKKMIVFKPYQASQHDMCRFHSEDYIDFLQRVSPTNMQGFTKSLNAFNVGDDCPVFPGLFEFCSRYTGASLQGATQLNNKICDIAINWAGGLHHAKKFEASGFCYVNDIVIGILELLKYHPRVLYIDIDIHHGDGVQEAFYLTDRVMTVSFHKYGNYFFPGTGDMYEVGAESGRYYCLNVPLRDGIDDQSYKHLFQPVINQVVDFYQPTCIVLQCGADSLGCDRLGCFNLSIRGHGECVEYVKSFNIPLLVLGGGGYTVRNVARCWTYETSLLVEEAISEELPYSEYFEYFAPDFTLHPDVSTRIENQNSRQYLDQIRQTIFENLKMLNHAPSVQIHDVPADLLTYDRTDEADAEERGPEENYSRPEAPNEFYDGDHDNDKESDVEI
Chain of recombinant human HDAC 3 (Q9Y618 395-489 partner limits assumed): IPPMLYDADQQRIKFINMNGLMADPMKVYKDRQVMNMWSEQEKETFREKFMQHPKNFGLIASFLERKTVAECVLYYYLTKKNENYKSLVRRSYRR
Another experiment addresses T1, recombinant human HDAC 8 (Homo sapiens, UniProt Q9BY41).
T1 sequence (Q9BY41 1-377): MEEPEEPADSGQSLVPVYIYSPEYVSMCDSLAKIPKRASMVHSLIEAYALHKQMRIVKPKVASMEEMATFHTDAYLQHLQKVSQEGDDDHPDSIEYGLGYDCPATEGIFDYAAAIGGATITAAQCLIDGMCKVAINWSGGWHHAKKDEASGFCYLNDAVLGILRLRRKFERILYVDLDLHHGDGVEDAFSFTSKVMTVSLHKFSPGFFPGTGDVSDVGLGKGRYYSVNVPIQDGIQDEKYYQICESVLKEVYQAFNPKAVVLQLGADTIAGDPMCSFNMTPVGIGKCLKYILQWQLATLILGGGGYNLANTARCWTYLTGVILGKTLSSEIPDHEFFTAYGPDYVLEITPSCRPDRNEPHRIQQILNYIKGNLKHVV
In words: HDAC enzyme inhibition assay, HDAC8. The experiment is classed as biochemical. Particulars: read-out: In vitro IC50, HD8. In short, it runs like this: as §1

Experiment [1] deals with T2, recombinant human HDAC 10 (Homo sapiens, UniProt Q969S8).
T2 sequence (Q969S8 1-669): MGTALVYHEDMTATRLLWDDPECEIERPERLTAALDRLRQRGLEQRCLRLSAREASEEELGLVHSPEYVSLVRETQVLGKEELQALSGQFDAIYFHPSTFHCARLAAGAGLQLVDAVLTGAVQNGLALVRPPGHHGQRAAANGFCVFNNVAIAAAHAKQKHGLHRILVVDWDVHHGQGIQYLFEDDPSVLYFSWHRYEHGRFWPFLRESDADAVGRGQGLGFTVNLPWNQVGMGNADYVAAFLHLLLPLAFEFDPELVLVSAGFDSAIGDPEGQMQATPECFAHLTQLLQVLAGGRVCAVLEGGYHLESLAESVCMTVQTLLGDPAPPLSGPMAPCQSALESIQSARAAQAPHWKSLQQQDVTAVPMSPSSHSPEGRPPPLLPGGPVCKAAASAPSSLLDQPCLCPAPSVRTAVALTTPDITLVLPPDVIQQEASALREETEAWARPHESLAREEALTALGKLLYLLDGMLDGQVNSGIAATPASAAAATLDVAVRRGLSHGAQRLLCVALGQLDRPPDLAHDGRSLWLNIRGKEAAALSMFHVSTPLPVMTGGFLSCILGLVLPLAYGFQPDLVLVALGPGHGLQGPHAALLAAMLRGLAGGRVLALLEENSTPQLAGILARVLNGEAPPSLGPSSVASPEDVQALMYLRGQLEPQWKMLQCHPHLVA
In words: HDAC enzyme inhibition assay, HDAC10. Format: biochemical. As to conditions: read-out: In vitro IC50, HD10. In short, it runs like this: as §1

Experiment [2] concerns the target T3, recombinant human HDAC 11 (Homo sapiens, UniProt Q96DB2).
T3 sequence (Q96DB2 1-347): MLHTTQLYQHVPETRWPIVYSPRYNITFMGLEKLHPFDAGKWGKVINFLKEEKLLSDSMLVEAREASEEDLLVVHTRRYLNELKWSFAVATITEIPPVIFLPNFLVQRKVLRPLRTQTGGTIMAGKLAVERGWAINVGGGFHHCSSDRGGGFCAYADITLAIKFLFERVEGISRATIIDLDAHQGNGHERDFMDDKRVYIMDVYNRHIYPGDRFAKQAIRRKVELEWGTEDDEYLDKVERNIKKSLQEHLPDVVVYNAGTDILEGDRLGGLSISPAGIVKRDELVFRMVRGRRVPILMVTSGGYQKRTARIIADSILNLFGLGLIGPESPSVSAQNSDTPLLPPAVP
Briefly: HDAC enzyme inhibition assay, HDAC11. The experiment is classed as biochemical. Particulars: read-out: In vitro IC50, HD11. An outline of the steps:
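Recombinant human enzyme incubated for 60 min at 37°C in HDAC assay buffer containing 5 μg BSA and substrate 3 at 10 μM. Developer (double strength) was added for 20 min at room temperature, and fluorescence was read at 360/460 nm. Six concentrations were tested in duplicate. Percent activity was normalised between no-inhibitor (100%) and no-enzyme (0%) wells, and IC50 came from sigmoidal nonlinear regression.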

Experiment [3] relates to hippocampal histone H3 and H4 acetylation. In words: Brain/hippocampal histone acetylation after i.p. injection. The experiment is classed as in vivo, Long-Evans rats.
The test system of another experiment is contextual fear memory. In words: Contextual fear conditioning, 24 hr retention. The experiment is classed as in vivo, Long-Evans rats. As to conditions: 1.2 g/kg i.p. 1 hr prior to CFC training.

One may read the IC50 as the midpoint of a concentration-inhibition curve.

Each structure is given as a SMILES string.

Chain of recombinant human HDAC 1 (Q13547 whole entry): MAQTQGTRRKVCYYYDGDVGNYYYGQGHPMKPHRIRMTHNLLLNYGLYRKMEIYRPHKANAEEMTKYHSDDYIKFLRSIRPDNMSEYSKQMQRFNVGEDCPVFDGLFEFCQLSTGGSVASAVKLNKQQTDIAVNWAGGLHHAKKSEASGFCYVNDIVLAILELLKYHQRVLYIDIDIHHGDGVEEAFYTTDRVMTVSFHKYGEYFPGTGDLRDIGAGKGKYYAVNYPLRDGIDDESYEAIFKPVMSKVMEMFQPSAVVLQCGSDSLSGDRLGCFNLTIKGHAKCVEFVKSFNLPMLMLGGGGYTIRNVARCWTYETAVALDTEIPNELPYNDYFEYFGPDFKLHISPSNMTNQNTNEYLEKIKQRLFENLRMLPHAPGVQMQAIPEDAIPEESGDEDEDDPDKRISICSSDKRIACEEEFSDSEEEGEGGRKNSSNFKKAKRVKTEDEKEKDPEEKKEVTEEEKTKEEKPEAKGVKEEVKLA

As to `CCCC(=O)[O-].[Na+]` [NaB, sodium butyrate], the IC50 came out at 330 µM at recombinant human HDAC 1; 118 µM at recombinant human HDAC 2; 126 µM at recombinant human HDAC 3; 611 µM on recombinant human HDAC 8; 543 µM in experiment [1]; 565 µM in experiment [2]. In experiment [3] (30 min after 1.2 g/kg i.p.), the “histone H3 and H4 acetylation in whole hippocampus, 30 min” value is reported as “increasing at 30 min relative to vehicle”. Also, the “histone H3 and H4 acetylation in whole hippocampus, 60 min” value in experiment [3] (60 min after 1.2 g/kg i.p.) is given as “returning to baseline levels”. For the same molecule, the “mean freezing at 24 hr retention test” value in the experiment with contextual fear memory was determined as 12.73 s. The “retention of contextual fear memory at 24 hr” value in the experiment on contextual fear memory was “failed to enhance retention”.

The values are drawn from paper PMC4107104 (Hippocampus, 2014).
